Experimental data published in ChEMBL document CHEMBL3621164, “Discovery of Triazole CYP11B2 Inhibitors with in Vivo Activity in Rhesus Monkeys” (ACS Med Chem Lett, 2015).

Key:
[1] = biological target: T1, Cytochrome P450 11B1, mitochondrial (Homo sapiens, UniProt P15538); experiment: (§1) Inhibition of human CYP11B1 expressed in V79 cells assessed as cortisol level after 3 hrs by HTRF assay in presence of 250 nM 11-deoxycortisol; format: cell-based
T1 sequence (P15538 whole entry): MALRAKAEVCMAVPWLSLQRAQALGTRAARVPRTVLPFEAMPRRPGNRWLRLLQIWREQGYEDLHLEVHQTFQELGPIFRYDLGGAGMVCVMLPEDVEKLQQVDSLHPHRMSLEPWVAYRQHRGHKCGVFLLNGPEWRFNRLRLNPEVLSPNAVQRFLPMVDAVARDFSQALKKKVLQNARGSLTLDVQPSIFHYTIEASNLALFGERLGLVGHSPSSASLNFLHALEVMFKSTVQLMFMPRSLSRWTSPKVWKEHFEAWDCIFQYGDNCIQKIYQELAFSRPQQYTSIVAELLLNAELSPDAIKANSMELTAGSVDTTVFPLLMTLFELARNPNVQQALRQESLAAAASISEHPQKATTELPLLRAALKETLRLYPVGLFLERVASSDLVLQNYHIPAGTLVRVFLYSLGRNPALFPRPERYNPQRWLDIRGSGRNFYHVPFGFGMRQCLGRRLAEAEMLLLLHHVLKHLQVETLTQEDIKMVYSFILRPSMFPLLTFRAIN

Homo sapiens = species on record: Homo sapiens; experiment: Selectivity index, ratio IC50 for human CYP11B1 to IC50 for human CYP11B2
Method in brief: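 Ratio of human CYP11B1 IC50 to human CYP11B2 IC50; each IC50 calculated from n ≥ 2 determinations.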

[2] = Lipophilicity, log D of the compound by HPLC; format: physicochemical
Method in brief: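 Lipophilicity determined experimentally by HPLC.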

[3] = biological target: T2, Cytochrome P450 11B2, mitochondrial (Homo sapiens, UniProt P19099); experiment: Inhibition of human CYP11B2 expressed in V79 cells assessed as aldosterone level after 3 hrs by HTRF assay in presence of 125 nM 11-deoxycorticosterone; format: cell-based
T2 sequence (P19099 whole entry): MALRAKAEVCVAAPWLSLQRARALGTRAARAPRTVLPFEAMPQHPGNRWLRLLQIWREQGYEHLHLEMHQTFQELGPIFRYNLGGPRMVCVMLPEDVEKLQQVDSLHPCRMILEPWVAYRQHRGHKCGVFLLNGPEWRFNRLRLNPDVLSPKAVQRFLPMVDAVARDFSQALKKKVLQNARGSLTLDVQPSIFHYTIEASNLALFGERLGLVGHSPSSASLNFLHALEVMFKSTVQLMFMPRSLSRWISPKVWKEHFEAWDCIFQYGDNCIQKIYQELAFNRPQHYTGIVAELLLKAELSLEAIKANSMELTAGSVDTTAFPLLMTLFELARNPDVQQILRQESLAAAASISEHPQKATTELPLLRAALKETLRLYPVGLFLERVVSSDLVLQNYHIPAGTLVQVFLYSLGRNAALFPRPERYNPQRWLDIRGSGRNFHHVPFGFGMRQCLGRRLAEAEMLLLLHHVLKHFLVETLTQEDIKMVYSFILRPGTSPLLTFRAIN

Aromatase = biological target: T3, Aromatase (Homo sapiens, UniProt P11511); experiment: Inhibition of human CYP19
T3 sequence (P11511 whole entry): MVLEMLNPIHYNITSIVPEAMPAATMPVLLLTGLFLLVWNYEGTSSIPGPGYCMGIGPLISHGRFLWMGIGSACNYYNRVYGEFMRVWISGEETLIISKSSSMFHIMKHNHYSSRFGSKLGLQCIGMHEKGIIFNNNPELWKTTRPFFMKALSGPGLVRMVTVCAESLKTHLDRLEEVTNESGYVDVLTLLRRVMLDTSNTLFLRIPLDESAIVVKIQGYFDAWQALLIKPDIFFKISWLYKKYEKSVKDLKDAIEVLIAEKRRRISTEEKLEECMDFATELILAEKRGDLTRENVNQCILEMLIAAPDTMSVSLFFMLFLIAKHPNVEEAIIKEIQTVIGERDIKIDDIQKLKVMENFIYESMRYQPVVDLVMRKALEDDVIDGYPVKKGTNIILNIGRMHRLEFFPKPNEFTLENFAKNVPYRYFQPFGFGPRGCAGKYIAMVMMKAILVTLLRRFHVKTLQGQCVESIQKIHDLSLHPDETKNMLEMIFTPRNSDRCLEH

Cytochrome P450 3A4 = Cytochrome P450 3A4 (Homo sapiens, UniProt P08684); experiment: Inhibition of human CYP3A4; format: ADME
Cytochrome P450 3A4, sequence (P08684 whole entry): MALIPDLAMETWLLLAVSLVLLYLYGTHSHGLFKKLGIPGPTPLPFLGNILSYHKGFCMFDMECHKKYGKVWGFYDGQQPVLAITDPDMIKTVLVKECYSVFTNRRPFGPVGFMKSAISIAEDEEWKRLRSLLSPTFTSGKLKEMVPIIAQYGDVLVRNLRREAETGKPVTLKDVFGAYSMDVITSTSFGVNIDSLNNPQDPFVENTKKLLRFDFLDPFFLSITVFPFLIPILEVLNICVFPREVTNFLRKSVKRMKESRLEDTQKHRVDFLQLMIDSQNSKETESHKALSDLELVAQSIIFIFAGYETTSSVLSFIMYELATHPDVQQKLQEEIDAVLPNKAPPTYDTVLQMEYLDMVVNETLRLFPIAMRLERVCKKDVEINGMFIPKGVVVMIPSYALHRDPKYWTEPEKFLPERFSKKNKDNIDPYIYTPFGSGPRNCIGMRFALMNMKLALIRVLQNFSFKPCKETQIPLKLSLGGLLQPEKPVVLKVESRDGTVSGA

[4] = biological target: T4, Steroid 17-alpha-hydroxylase/17,20 lyase (Homo sapiens, UniProt P05093); experiment: Inhibition of human CYP17 expressed in COS7 cells assessed as DHEA level after 3 hrs by EIA assay in presence of 360 nM 17-hydroxypregnenolone; format: cell-based, COS-7
T4 sequence (P05093 whole entry): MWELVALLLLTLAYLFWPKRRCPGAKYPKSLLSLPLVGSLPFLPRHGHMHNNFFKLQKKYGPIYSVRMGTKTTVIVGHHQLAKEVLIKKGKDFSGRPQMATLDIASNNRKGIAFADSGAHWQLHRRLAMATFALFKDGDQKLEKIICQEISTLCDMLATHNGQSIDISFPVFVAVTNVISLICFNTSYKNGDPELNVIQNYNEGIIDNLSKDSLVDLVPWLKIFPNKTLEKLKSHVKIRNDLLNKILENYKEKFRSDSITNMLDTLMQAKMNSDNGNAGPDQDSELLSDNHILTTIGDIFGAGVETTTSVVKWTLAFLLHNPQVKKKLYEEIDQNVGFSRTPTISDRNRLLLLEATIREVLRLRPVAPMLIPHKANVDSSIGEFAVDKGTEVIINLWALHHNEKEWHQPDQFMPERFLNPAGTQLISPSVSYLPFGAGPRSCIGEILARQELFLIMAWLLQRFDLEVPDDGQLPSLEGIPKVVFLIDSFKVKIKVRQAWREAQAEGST

[5] = biological target: T5, Cytochrome P450 11B2, mitochondrial (Rattus norvegicus, UniProt P30099); experiment: Inhibition of rat CYP11B2 expressed in V79 cells assessed as aldosterone level after 3 hrs by HTRF assay in presence of 500 nM 11-deoxycorticosterone; format: cell-based; details: v79, 3 h
T5 sequence (P30099 whole entry): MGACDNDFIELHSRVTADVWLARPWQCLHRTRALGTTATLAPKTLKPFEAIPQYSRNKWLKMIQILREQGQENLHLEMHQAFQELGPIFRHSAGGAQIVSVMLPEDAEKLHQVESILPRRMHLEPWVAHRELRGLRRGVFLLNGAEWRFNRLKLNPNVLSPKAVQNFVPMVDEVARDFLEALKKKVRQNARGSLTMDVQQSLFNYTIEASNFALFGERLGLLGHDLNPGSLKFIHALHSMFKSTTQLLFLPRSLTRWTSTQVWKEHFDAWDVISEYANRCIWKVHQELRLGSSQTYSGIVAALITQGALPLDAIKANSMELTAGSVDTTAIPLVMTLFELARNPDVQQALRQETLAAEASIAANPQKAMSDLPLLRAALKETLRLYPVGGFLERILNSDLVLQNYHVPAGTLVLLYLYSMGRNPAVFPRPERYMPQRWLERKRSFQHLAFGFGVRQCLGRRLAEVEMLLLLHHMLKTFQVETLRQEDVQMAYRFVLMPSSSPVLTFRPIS

[6] = Oral bioavailability in Sprague-Dawley rat at 2 mg/kg administered through gavage; format: ADME, organism-based; details: in vivo
[7] = Inhibition of rhesus monkey CYP11B2 expressed in V79 cells assessed as aldosterone level after 3 hrs by HTRF assay in presence of 125 nM 11-deoxycorticosterone; format: cell-based; details: Macaca mulatta, V79, 3 h
[8] = Intrinsic clearance in Sprague-Dawley rat liver microsomes by LC/MS method; format: ADME; details: read-out: CLH
Rattus norvegicus = experiment: Dose normalized AUC in Sprague-Dawley rat at 2 mg/kg, po administered through gavage; format: ADME, organism-based; details: in vivo
[9] = Plasma clearance in Sprague-Dawley rat at 2 mg/kg, po administered through gavage by LC/MS/MS method; format: ADME, organism-based
[10] = Half life in Sprague-Dawley rat at 2 mg/kg, po administered through gavage by LC/MS/MS method; format: ADME, organism-based; details: in vivo
CYP11B1 = biological target: T6, CYP11B1 (Homo sapiens, UniProt P15538); experiment: as §1; format: cell-based; details: human, V79 cells expressing human CYP11B1, probe 11-deoxycortisol (250 nM)
T6 sequence (P15538 whole entry): T1 sequence (P15538 whole entry)

[11] = Plasma protein binding in Sprague-Dawley rat; format: ADME, cell-free

Compound	IC50 [1] [µM]	Ratio IC50 (Homo sapiens)	IC50 [3] [µM]	also measured
C[C@](O)(c1cncc(-c2ccc3c(c2)CCc2nnc(C(F)(F)F)n2-3)c1)C(F)(F)F	0.887	2	0.461	logD [2]: 2.2
c1cncc(-c2ccc3c(c2)CCc2nnc(C4CC4)n2-3)c1	> 10	> 21	0.487	
Cc1nnc2n1-c1ccc(-c3cncc(C(C)(C)O)c3)cc1CC2	> 8.33	> 29	0.283	inhibition (INH) [5]: Active; bioavailability [6]: 19%; IC50 [7]: 0.034 µM; CLint scaled [8]: < 20 mL/min/kg; AUC/dose (Rattus norvegicus): 0.19 µM·kg·h/mg; CL/F [9]: 50 mL/min/kg; logD [2]: 0.6; half-life [10]: 90 min
Cc1nnc2n1-c1ccc(-c3cccnc3)cc1CC2	> 10	> 24	0.423	bioavailability [6]: 6%; CLint scaled [8]: 55 mL/min/kg; AUC/dose (Rattus norvegicus): 0.1 µM·kg·h/mg; CL/F [9]: 38 mL/min/kg; half-life [10]: 12 min
c1cncc(-c2ccc3c(c2)CCc2nncn2-3)c1	> 10	> 33	0.3	
Cc1nnc2n1-c1ccc(-c3cncc(S(C)(=O)=O)c3)cc1CC2	> 8.33		> 8.33	
FC(F)(F)c1nnc2n1-c1ccc(-c3cccnc3)cc1CC2	> 8.33	> 16	0.506	
Cc1nnc2n1-c1ccc(-c3cncc(C(F)(F)F)c3)cc1CC2	> 10		0.486	
Cc1nnc2n1-c1ccc(-c3cncc(C(=O)N(C)C)c3)cc1CC2	> 8.33		> 8.33	
COC(C)(C)c1cncc(-c2ccc3c(c2)CCc2nnc(C)n2-3)c1	0.219		0.019	inhibition (INH) [5]: Active; bioavailability [6]: 10%; IC50 (Aromatase): 11.2 µM; IC50 (Cytochrome P450 3A4): > 50 µM; IC50 [7]: 0.003 µM; IC50 [4]: > 10 µM; CLint scaled [8]: 107 mL/min/kg; AUC/dose (Rattus norvegicus): 0.03 µM·kg·h/mg; CL/F [9]: 177 mL/min/kg; half-life [10]: 18 min
Cc1nnc2n1-c1ccc(-c3cncc([C@@](C)(O)C(F)(F)F)c3)cc1CC2	> 8.33		0.109	logD [2]: 1.2

Now from value to compound, other results behind:

IC50 [1] [µM]	Ratio IC50 (Homo sapiens)	IC50 [3] [µM]	Compound	also measured
1.36	13	0.103	c1ccc(-c2nnc3n2-c2ccc(-c4cccnc4)cc2CC3)cc1	IC50 (Aromatase): 0.021 µM; IC50 (Cytochrome P450 3A4): 36.5 µM; IC50 [4]: 0.084 µM
2.2		0.058	COC(=O)c1cncc(-c2ccc3c(c2)CCc2nnc(C)n2-3)c1	IC50 (Aromatase): > 10 µM; IC50 (Cytochrome P450 3A4): > 50 µM; IC50 [4]: > 10 µM
> 8.33		> 8.33	CNC(=O)c1cncc(-c2ccc3c(c2)CCc2nnc(C)n2-3)c1	
> 10		0.558	Cc1nnc2n1-c1ccc(-c3cncc(F)c3)cc1CC2	
> 8.33	> 18	0.476	C[C@@](O)(c1cncc(-c2ccc3c(c2)CCc2nnc(C(F)(F)F)n2-3)c1)C(F)(F)F	logD [2]: 2.2
> 8.33	> 3	2.4	c1cncc(-c2ccc3c(c2)CCc2nnc(C4CCCCC4)n2-3)c1	
		0.005	Cc1nnc2n1-c1ccc(-c3cncc4ccccc34)cc1CC2	bioavailability [6]: 75%; IC50 at 3 h (CYP11B1): 0.407 µM; CLint scaled [8]: 33 mL/min/kg; AUC/dose (Rattus norvegicus): 0.27 µM·kg·h/mg; CL/F [9]: 150 mL/min/kg; half-life [10]: 24 min
0.317		0.019	COC(=O)C(C)(C)c1cncc(-c2ccc3c(c2)CCc2nnc(C)n2-3)c1	
1.47	3	0.526	CC(C)(O)c1cncc(-c2ccc3c(c2)CCc2nnc(C(F)(F)F)n2-3)c1	bioavailability [6]: 83%; CLint scaled [8]: < 20 mL/min/kg; fraction unbound [11]: 0.997; AUC/dose (Rattus norvegicus): 3.87 µM·kg·h/mg; CL/F [9]: 10 mL/min/kg; logD [2]: 1.5; half-life [10]: 174 min
1.5		0.04	Cc1nnc2n1-c1ccc(-c3cncc(S(=O)(=O)c4ccccc4)c3)cc1CC2	
